From PubChem
NSD2 HMT inh – NSD2 (human) methyltransferase inhibition; O96028; NSD2 peptide methylation, AlphaScreen, 120 min; inhibition, % at 12.5 µM; 310,000 tested, 0.54% active; AID 743445; in the data active means inhibition above about 50%
LEDGF integ inh – blocks HIV-1 LEDGF/p75-dependent DNA integration; inhibition, % at 3.7 µM; TR-FRET IN-LEDGF/p75 DNA integration, Eu/Cy5; 370,000 tested, 0.64% active; AID 743269;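 active means inhibition above the screen-wide mean plus 3 SD, cut at about 13% in these data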;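 further: signal is the Cy5 over europium emission ratio at 671 and 618 nm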
TDP2 inh – blocks human TDP2 phosphodiesterase activity. recombinant TDP2, T5PNP hydrolysis, p-nitrophenol absorbance 415 nm. 370,000 tested, 0.34% active. AID 720702. inhibition, % at 12.8 µM;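 active means inhibition above the mean of all tested compounds plus 3 SD, set per campaign, cut at about 25% in these data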
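System – recombinant human TDP2 · Quantity – TDP2 enzyme at 120 nM final · Doses – single concentration, 12.8 µM nominal, with 1% DMSO · Incubation – 2 h at 37 °C · Measured by – epi absorbance of p-nitrophenol freed from T5PNP by hydrolysis · Read-out – % inhibition relative to enzyme-containing and enzyme-free wells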
MBD2 inh – MBD2-methylated oligo binding inhibition; Q9UBB5; TR-FRET, MBD2 binding to methylated oligonucleotide; inhibition, % at 4.4 µM; 370,000 tested, 0.31% active; AID 686964; in the data active means inhibition above about 13%
Target sequence (Q9UBB5 whole entry, looked up): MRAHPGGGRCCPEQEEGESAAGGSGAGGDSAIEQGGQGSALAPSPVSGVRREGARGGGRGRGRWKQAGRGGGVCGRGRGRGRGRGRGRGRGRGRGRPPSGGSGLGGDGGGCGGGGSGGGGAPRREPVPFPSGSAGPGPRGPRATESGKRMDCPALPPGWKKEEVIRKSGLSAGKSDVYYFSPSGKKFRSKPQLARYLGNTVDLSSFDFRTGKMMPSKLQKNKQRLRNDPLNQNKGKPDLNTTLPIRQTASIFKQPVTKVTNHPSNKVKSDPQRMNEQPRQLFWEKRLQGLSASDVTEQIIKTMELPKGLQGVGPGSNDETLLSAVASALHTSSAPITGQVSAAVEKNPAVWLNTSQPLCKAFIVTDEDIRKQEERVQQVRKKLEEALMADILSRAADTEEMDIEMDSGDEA
CASP6 VEID inh – blocks human caspase-6 cleavage activity; AID 686996; 350,000 tested, 0.53% active; purified caspase-6, Z-VEID-R110 cleavage fluorescence; P55212; inhibition, % at 12.5 µM;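 active means mean inhibition across replicates at least about 35%, with every replicate also reaching that limit, limit read from the data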
UHRF1 MBD2 ctr – UHRF1 methyl-DNA binding inhibition | AID 687016 | UHRF1 binding to methylated oligo, TR-FRET | Q96T88 | 370,000 tested, 0.75% active | inhibition, % at 4.4 µM; in the data active means inhibition above about 21%;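 further: UHRF1 SRA domain binding a hemimethylated CpG hairpin DNA probe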
Of the large screens only hits and unclear results are named; the others gave an inactive call. Sampled rows, rich in hits. Any-hit rate of the full collection: about 1.8%.

COc1ccc(/C=C2/C(=O)N(Cc3ccco3)C(=O)N(C(C)C)C2=O)cc1	LEDGF integ inh 33, CASP6 VEID inh 78, UHRF1 MBD2 ctr 32 (no result: NSD2 HMT inh)
COc1cc(OC)c(OC)cc1/C=C1/C(=O)NC(=O)N(Cc2ccccc2)C1=O	none
CC=Cc1ccc2n(c1=O)C[C@@H]1[C@@H](CO)[C@H](C(=O)OC)[C@H]2N1S(=O)(=O)c1ccccc1C (mixture of isomers)	none (no result: NSD2 HMT inh, LEDGF integ inh, TDP2 inh, MBD2 inh, UHRF1 MBD2 ctr)
COc1cccc(N2C(=O)NC(=O)/C(=C/c3ccc([N+](=O)[O-])s3)C2=O)c1	CASP6 VEID inh 47
COc1cc2c(cc1O)C[C@H]1NCCc3cc4c(c-2c31)OCO4	MBD2 inh 23, UHRF1 MBD2 ctr 30 (no result: NSD2 HMT inh)
O=P(O)(Oc1ccccc1)c1ccccc1	UHRF1 MBD2 ctr 21
Cc1ccc(/C=C2\C(=O)NC(=S)N(c3ccc(F)cc3)C2=O)o1	CASP6 VEID inh 41
O=C(Cc1cccnc1)N1CCCCN2[C@H](C1)[C@@H](c1ccc(/C=C/c3ccccc3)cc1)[C@@H]2CO	none (no result: NSD2 HMT inh, LEDGF integ inh, TDP2 inh, MBD2 inh, UHRF1 MBD2 ctr)
CC(C)CC1C(C#N)=C(N)Oc2c1c(=O)oc1ccccc21 (stereo not drawn)	UHRF1 MBD2 ctr 76 (no result: NSD2 HMT inh)
O=C1NC(=O)N(c2ccccc2)C(=O)/C1=C/c1coc2ccc(O)cc2c1=O	UHRF1 MBD2 ctr 27
O=P(O)(O)Oc1ccccc1P(=O)(c1ccccc1)c1ccccc1	none
CCCCCCCSc1cc(OC)c(CCNC)cc1OC	NSD2 HMT inh 69 (no result: CASP6 VEID inh)
O=C(O)COc1ccc(Cl)cc1Cl	none
CCN1C(=O)C(=C2C=C(C)N(Cc3ccco3)C(C)=C2)C(=O)N(CC)C1=S	none (no result: CASP6 VEID inh)
O=C1NC(=O)N(c2ccccc2F)C(=O)/C1=C/c1ccc(Sc2nc3ccccc3[nH]2)o1	NSD2 HMT inh 87, LEDGF integ inh 22, CASP6 VEID inh 60
COc1ccc(OC(=O)N(C)C[C@@H]2OCc3ccccc3-c3c(n(C)c4ccccc34)C(=O)N([C@H](C)CO)C[C@H]2C)cc1	none (no result: NSD2 HMT inh, LEDGF integ inh, TDP2 inh, MBD2 inh, UHRF1 MBD2 ctr)
Cc1ccc(/C=C2\C(=O)NC(=S)N(c3ccc(F)cc3)C2=O)s1	none (no result: NSD2 HMT inh)
CN1CCC(O)(c2ccccc2)C(C(=O)c2ccccc2)C1 (stereo not drawn)	none (no result: CASP6 VEID inh)
CCCN1[C@@H]2Cn3c(ccc(-c4cccc(C(=O)N(C)C)c4)c3=O)[C@H]1[C@@H](C(=O)OC)[C@@H]2CO	none (no result: NSD2 HMT inh, LEDGF integ inh, TDP2 inh, MBD2 inh, UHRF1 MBD2 ctr)
COc1ccc(CN2C(=O)NC(=O)/C(=C/c3ccc([N+](=O)[O-])s3)C2=O)cc1	CASP6 VEID inh 44
O=C1NC(=O)N(c2cccc(Cl)c2)C(=O)/C1=C\c1ccc(Sc2nc3ccccc3[nH]2)o1	NSD2 HMT inh 71, LEDGF integ inh 20, CASP6 VEID inh 70
Cc1cccc(N2C(=O)/C(=C/N3CCN(C(=O)c4ccco4)CC3)C(=O)NC2=S)c1	none (no result: CASP6 VEID inh)
N#CC1=C(N)Oc2c(c(=O)oc3ccccc23)C1c1ccc(OC(=O)N2CCOCC2)cc1 (stereo not drawn)	UHRF1 MBD2 ctr 38
COc1ccc(N2C(=O)/C(=C/c3ccc(N(C)C)o3)C(=O)NC2=S)cc1	none (no result: NSD2 HMT inh)
COC(=O)[C@@H]1[C@@H](CO)[C@@H]2Cn3c(ccc(C4=CCCC4)c3=O)[C@H]1N2Cc1ccccn1	none (no result: NSD2 HMT inh, LEDGF integ inh, TDP2 inh, MBD2 inh, UHRF1 MBD2 ctr)
Cc1cc(/C=C2\C(=O)NC(=O)N(c3ccc(Cl)cc3)C2=O)c(C)n1-c1cccc(C(=O)O)c1	none
O=C(NC(=S)N1C[C@H]2C[C@H](C1)c1cccc(=O)n1C2)c1ccc(Cl)cc1Cl	UHRF1 MBD2 ctr 91 (no result: NSD2 HMT inh)
O=C1C(Cl)=CC(=Nc2ccc(O)cc2)C=C1Cl	CASP6 VEID inh 40 (no result: NSD2 HMT inh)
COC(=O)[C@@]1(C#N)[C@@H]2C=CC(C(C)=O)=CN2[C@@H](C(N)=O)[C@@H]1c1ccc(F)cc1	UHRF1 MBD2 ctr 25
O=C(O)c1cccc2c1NC(C(=O)O)C1CC(Sc3ccccc3[N+](=O)[O-])C(Cl)C21 (stereo not drawn)	LEDGF integ inh 52, MBD2 inh 21, UHRF1 MBD2 ctr 62 (no result: CASP6 VEID inh)
Nc1cccc(SC2CC(=O)N(c3ccc(Cl)cc3C(=O)c3ccccc3)C2=O)c1 (stereo not drawn)	UHRF1 MBD2 ctr 28
COCC(=O)N1[C@@H]2c3ccc(C4=CCCC4)c(=O)n3C[C@H]1[C@H](CO)[C@H]2C(=O)OC	none (no result: NSD2 HMT inh, LEDGF integ inh, TDP2 inh, MBD2 inh, UHRF1 MBD2 ctr)
COc1cccc(N2C(=O)/C(=C/c3ccc(C)o3)C(=O)NC2=S)c1	CASP6 VEID inh 40
NCC(CC(=O)O)c1ccc(Cl)cc1 (stereo not drawn)	UHRF1 MBD2 ctr 25 (no result: CASP6 VEID inh)
